Here are results for five molecules from paper PMC7805566 (Medicinal Chemistry Research, 2021).

By MIC is commonly meant the lowest concentration found to suppress growth. The term AUC(0-t) denotes the area under the concentration-time curve up to a stated or last time point. Lower therefore signals less exposure. The Cmax is the highest concentration seen after dosing. A word on the Tmax: it is the time at which the peak concentration occurs. As a reminder, the Vd is a proportionality between amount in the body and measured concentration, not a real space. The term clearance denotes a measure of how efficiently the substance is removed, as volume per time. Read a high clearance as efficient removal. The half-life is how long it takes for the measured level to halve. Usually bioavailability stands for the share of a dose that reaches the circulation, judged against a reference dose that is usually intravenous.

Data set [1] concerns M. tuberculosis H37Rv. Briefly: MIC against Mtb H37Rv, microplate alamar blue assay. It is filed as cell-based, Mycobacterium tuberculosis. The note with it: for MIC: Mycobacterium tuberculosis, H37RV. In general terms: The colour change of resazurin is a common sign of viable cells or microbes.
Data set [2] in a line: Microsomal stability, mouse liver microsomes. In kind it is in vitro ADME. A digest of the protocol: (§1)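 The test compound, taken from a 10 mM DMSO stock and diluted to 100 μM in DMSO, was added to mouse or human liver microsomes and preincubated at 37 °C for 5 min. The reaction was started with buffer/NADPH working solution (5 mM); samples without NADPH were the negative controls. Aliquots at 0 and 30 min were quenched with internal standard, centrifuged at 4 °C, and measured by LC-MS/MS.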

Data set [3] can be described thus: Microsomal stability, human liver microsomes. In kind it is in vitro ADME. Put shortly: as §1
(In general: Liver microsomes are vesicles of endoplasmic reticulum, rich in cytochrome P450 enzymes.)

Data set [4] relates to Vero cells.
A short description of data set [5]: In vivo pharmacokinetic profiles in male ICR mice. As to conditions: for AUC(0-t) / Cmax / Tmax / Vd / clearance / half-life / bioavailability: male, ICR, mouse, plasma; for bioavailability: oral. Put shortly:
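SPF male ICR mice (22–23 g), three per route. Oral 10 mg/kg (1.0 mg/mL in 0.5% carboxymethyl cellulose/0.5% Tween 80); i.v. 2 mg/kg (0.4 mg/mL in 20% HP-β-CD with 4 mol/L HCl). Plasma extracted 20:1 with acetonitrile containing internal standard; LC-MS/MS, C18, isocratic acetonitrile/water 80:20 with 0.1% formic acid. Non-compartmental parameters; F = (AUCp.o.×dosei.v.)/(AUCi.v.×dosep.o.).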

The nature of data set [6]: Metabolic stability in liver microsomes. It is filed as in vitro ADME. As to conditions: mouse and human liver microsomes, without NADPH. A digest of the protocol:
as §1

The conditions of data set [7]: liver microsomes, previous reports ref 30; cited from earlier work.
[8] abbreviates: Mouse (% remaining at 30 min) With NADPH, with NADPH.
Setting [9] is: Mouse (% remaining at 30 min) Without NADPH, without NADPH.
Where [10] appears, read: Human (% remaining at 30 min) With NADPH, with NADPH.
Where [11] appears, read: Human (% remaining at 30 min) Without NADPH, without NADPH.

≈ marks a conversion by molar mass, not a printed value.

In turn, `N#Cc1cc(C(F)(F)F)cc2c(=O)nc(N3CCN(CC4CCCC4)CC3)sc12` [Compound 1c, 2-(4-(cyclopentylmethyl)piperazin-1-yl)-4-oxo-6-(trifluoromethyl)-4H-benzo[e][1,3]thiazine-8-carbonitrile] displayed an MIC in data set [1] of 0.2 µM (≈ 0.0845 µg/mL).
For `N#Cc1cc(C(F)(F)F)cc2c(=O)nc(N3CCN(CC4CCCCC4)CC3)sc12` [Compound 1d, 2-(4-(cyclohexylmethyl)piperazin-1-yl)-4-oxo-6-(trifluoromethyl)-4H-benzo[e][1,3]thiazine-8-carbonitrile], the share remaining at 0.5 h, 1 µM in data set [2] (setting [8]) was 38.6%. Further, in data set [2] (setting [9]), the fraction remaining at 0.5 h, 1 µM was found to be 96.4%. For the same molecule, the amount remaining at 0.5 h, 1 µM in data set [3] (setting [10]) amounted to 26.3%. Further, the share remaining at 0.5 h, 1 µM in data set [3] (setting [11]) came to 102%. Besides, the MIC in data set [1] came out at 0.13 µM (≈ 0.0567 µg/mL). In data set [4], the “cytotoxicity (in words)” value was “no cytotoxicity”. For the same molecule, the “increase in the volume of distribution (V) relative to macozinone” value in data set [5] (i.v. dosing, mice) came to 2.0 fold. In addition, in data set [5] (iv, 2 mg/kg), the AUC(0-t) came out at 445 ng·h/mL, the Cmax was determined as 1340 ng/mL, the Tmax was 1.98 min and the Vd turned out to be 11.3 L/kg. Besides, in data set [5] (iv, 2 mg/kg), the clearance turned out to be 71.2 mL/min/kg and the half-life was 110 min. The molecule also displayed a bioavailability in data set [5] (10 mg/kg) of 7.8%. Also, in data set [5] (po, 10 mg/kg), the AUC(0-t) was 174 ng·h/mL, the Cmax is 110 ng/mL, the Tmax was 15 min and the half-life is 104 min. Also, the “decrease of oral bioavailability relative to macozinone” value in data set [5] (mice) is recorded as “twofold”. This molecule displayed a maximum plasma concentration in data set [5] (oral dosing, male ICR mice) of 240 nM. Also, the “metabolism in the absence of NADPH (in words)” value in data set [6] was “neither macozinone nor 1d were metabolized”.
On to `N#Cc1cc(C(F)(F)F)cc2c(=O)nc(N3CCN(CC4CCOC4)CC3)sc12` (centres unmarked) [Compound 1e, 4-Oxo-2-(4-((tetrahydrofuran-3-yl)methyl)piperazin-1-yl)-6-(trifluoromethyl)-4H-benzo[e][1,3]thiazine-8-carbonitrile], for which the “loss of potency relative to cyclopentyl methyl 1c” value in data set [1] (Mtb H37Rv MIC) is reported as 10 fold.
Turning to `N#Cc1cc(C(F)(F)F)cc2c(=O)nc(N3CCN(CC4COC4)CC3)sc12` [Compound 1f, 2-(4-(oxetan-3-ylmethyl)piperazin-1-yl)-4-oxo-6-(trifluoromethyl)-4H-benzo[e][1,3]thiazine-8-carbonitrile], the “antimycobacterial activity (in words)” value in data set [1] (Mtb H37Rv) was “inactive”.
`O=c1nc(N2CCN(CC3CCCCC3)CC2)sc2c([N+](=O)[O-])cc(C(F)(F)F)cc12` [Macozinone, reference compound]: in data set [2] (setting [8]), the amount remaining at 0.5 h, 1 µM was 50.7%. Besides, the fraction remaining at 0.5 h, 1 µM in data set [2] (setting [9]) amounted to 102%. The amount remaining at 0.5 h, 1 µM in data set [3] (setting [10]) was 46.8%. Besides, in data set [3] (setting [11]), the amount remaining at 0.5 h, 1 µM worked out at 101%. Also, in data set [5] (iv, 2 mg/kg), the AUC(0-t) came out at 423 ng·h/mL, the Cmax worked out at 1230 ng/mL, the Tmax came to 1.98 min and the Vd was 5.64 L/kg. Also, in data set [5] (iv, 2 mg/kg), the clearance was 75.8 mL/min/kg and the half-life was 51.6 min. In data set [5] (10 mg/kg), this molecule came in with a bioavailability of 16.7%. In data set [5] (po, 10 mg/kg), the AUC(0-t) is 354 ng·h/mL, the Cmax stood at 251 ng/mL, the Tmax came out at 15 min and the half-life is 101 min. Moreover, the “half-life (metabolic stability)” value in data set [7] is 34 to 43 min. Moreover, the “metabolism in the absence of NADPH (in words)” value in data set [6] is “neither macozinone nor 1d were metabolized”.
